From ChEMBL document CHEMBL5321217, “Identification of pyrrolo[3',4':3,4]cyclohepta[1,2-d][1,2]oxazoles as promising new candidates for the treatment of lymphomas” (Eur J Med Chem, 2023)
Activity calls are given as the source filed them. No cut-off for these calls is given here.

Columns and labels:
NCI-H522 = experiment: Antiproliferative activity against human NCI-H522 cells assessed as growth inhibition incubated for 72 hrs by MTT assay; assay type: functional
UO-31 = experiment: Antiproliferative activity against human UO-31 cells assessed as growth inhibition incubated for 72 hrs by MTT assay; assay type: functional
RPMI-8226 = experiment: Antiproliferative activity against human RPMI-8226 cells assessed as growth inhibition incubated for 72 hrs by MTT assay; assay type: functional
CCRF-CEM [1] = experiment: Induction of cell cycle arrest in human CCRF-CEM cells assessed as accumulation of cells at G2/M phase at 1 uM incubated for 24 hrs by PI staining based flow cytometry analysis; assay type: functional
Procedure, shortened: (§1)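 Seeding in 6-well plates, 2 mL medium: A549 5×10^4, CCRF-CEM 2.5×10^5, VL51 2.0×10^5. 24 h treatment, A549 detached with trypsin-EDTA. Cells fixed in 70% ice-cold ethanol, PI-labelled, analysed by flow cytometry. Mean of two independent experiments.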

SR = experiment: Antiproliferative activity against human SR cells assessed as growth inhibition incubated for 72 hrs by MTT assay; assay type: functional
T47D = experiment: Antiproliferative activity against human T47D cells assessed as growth inhibition incubated for 72 hrs by MTT assay; assay type: functional
[2] = Antiproliferative activity against human MINO cells assessed as reduction in cell proliferation at 1 uM measured after 72 hrs by MTT assay relative to control; assay type: functional; set-up: scale not given: the % may be the effect or the level left
Procedure, shortened: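 Single-dose screen at 1 μM for 72 h at 37 °C, 5% CO2 (DMSO ≤0.1%). Cells in RPMI-1640 with 20% FBS, seeded at 5,000–10,000 cells/well. MTT added for 4 h, SDS lysis, A570 read with medium-only blanks. Percent proliferation relative to untreated cells, run in triplicate.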

VL51 [3] = experiment: Antiproliferative activity against human VL51 cells assessed as reduction in cell proliferation at 1 uM measured after 72 hrs by MTT assay relative to control; assay type: functional; set-up: scale not given: the % may be the effect or the level left
Procedure, shortened: (§2)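 Single-dose 1 μM screen in lymphoma cells (RPMI-1640, 20% FBS; 5,000–10,000 cells/well), 72 h at 37 °C, 5% CO2, DMSO ≤0.1%. MTT for 4 h, SDS lysis, absorbance at 570 nm. Proliferation expressed as percent of untreated control.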

MDA-MB-435 = experiment: Antiproliferative activity against human MDA-MB-435 cells assessed as growth inhibition incubated for 72 hrs by MTT assay; assay type: functional
VL51 [4] = experiment: Induction of cell cycle arrest in human VL51 cells assessed as accumulation of cells at G2/M phase at 1 uM incubated for 24 hrs by PI staining based flow cytometry analysis; assay type: functional; procedure, shortened: as §1
SN12C = experiment: Antiproliferative activity against human SN12C cells assessed as growth inhibition incubated for 72 hrs by MTT assay; assay type: functional
HOP-92 = experiment: Antiproliferative activity against human HOP-92 cells assessed as growth inhibition incubated for 72 hrs by MTT assay; assay type: functional
EKVX = experiment: Antiproliferative activity against human EKVX cells assessed as growth inhibition incubated for 72 hrs by MTT assay; assay type: functional
SU-DHL10 = experiment: Antiproliferative activity against human SU-DHL-10 cells assessed as reduction in cell proliferation at 1 uM measured after 72 hrs by MTT assay relative to control; assay type: functional; set-up: scale not given: the % may be the effect or the level left; procedure, shortened: as §2
NCI-H226 = experiment: Antiproliferative activity against human NCI-H226 cells assessed as growth inhibition incubated for 72 hrs by MTT assay; assay type: functional
CCRF-CEM [5] = experiment: Induction of cell cycle arrest in human CCRF-CEM cells assessed as reduction in accumulation of cells at S phase at 1 uM incubated for 24 hrs by PI staining based flow cytometry analysis; assay type: functional; procedure, shortened: as §1
M14 = experiment: Antiproliferative activity against human M14 cells assessed as growth inhibition incubated for 72 hrs by MTT assay; assay type: functional
A549 [6] = experiment: Induction of cell cycle arrest in human A549 cells assessed as reduction in accumulation of cells at S phase at 1 uM incubated for 24 hrs by PI staining based flow cytometry analysis; assay type: functional; procedure, shortened: as §1
SF-539 = experiment: Antiproliferative activity against human SF-539 cells assessed as growth inhibition incubated for 72 hrs by MTT assay; assay type: functional
Hs-578T = experiment: Antiproliferative activity against human Hs-578T cells assessed as growth inhibition incubated for 72 hrs by MTT assay; assay type: functional
HL-60(TB) = experiment: Antiproliferative activity against human HL-60(TB) cells assessed as growth inhibition incubated for 72 hrs by […]; assay type: functional
Procedure, shortened: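 NCI 60-cell-line panel screen. […] Compounds were dissolved in DMSO as 10 mM stocks, and DMSO in the assays stayed at or below 0.1%.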

VL51 [7] = experiment: Induction of cell cycle arrest in human VL51 cells assessed as reduction in accumulation of cells at S phase at 1 uM incubated for 24 hrs by PI staining based flow cytometry analysis; assay type: functional; procedure, shortened: as §1
A549 [8] = experiment: Induction of apoptosis in human A549 cells assessed as increase in apoptotic cells incubated for 48 hrs by annexin V-FITC and PI staining based flow cytometric analysis; assay type: functional, cell-based; settings: dose 1-5 µM
Procedure, shortened: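 Cells exposed to several concentrations for 48 h, then stained with annexin V-FITC and PI and read by flow cytometry (FL1/FL3). Apoptotic cells = annexin V-positive plus annexin V/PI double-positive. Mean of three independent experiments.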

786-0 = experiment: Antiproliferative activity against human 786-0 cells assessed as growth inhibition incubated for 72 hrs by MTT assay; assay type: functional
HOP-62 = experiment: Antiproliferative activity against human HOP-62 cells assessed as growth inhibition incubated for 72 hrs by MTT assay; assay type: functional
MCF7 = experiment: Antiproliferative activity against human MCF7 cells assessed as growth inhibition incubated for 72 hrs by MTT assay; assay type: functional
CCRF-CEM [9] = experiment: Antiproliferative activity against human CCRF-CEM cells assessed as growth inhibition incubated for 72 hrs by MTT assay; assay type: functional
U-251 = experiment: Antiproliferative activity against human U-251 cells assessed as growth inhibition incubated for 72 hrs by MTT assay; assay type: functional
HT-29 = experiment: Antiproliferative activity against human HT-29 cells assessed as growth inhibition incubated for 72 hrs by MTT assay; assay type: functional
SW-620 = experiment: Antiproliferative activity against human SW-620 cells assessed as growth inhibition incubated for 72 hrs by MTT assay; assay type: functional
OVCAR-5 = experiment: Antiproliferative activity against human OVCAR-5 cells assessed as growth inhibition incubated for 72 hrs by MTT assay; assay type: functional
VL51 [10] = experiment: Induction of cell cycle arrest in human VL51 cells assessed as increase in mitotic cells at 1 uM incubated for 24 hrs by PI staining based flow cytometry analysis (reference value: 1.5%); assay type: functional
[11] = Cytotoxicity against PHA-induced human PBL cells assessed as inhibition of cell growth measured after 72 hrs by MTT assay; assay type: toxicity, cell-based; settings: PHA-induced human peripheral blood lymphocytes (PBL)
SK-MEL-5 = experiment: Antiproliferative activity against human SK-MEL-5 cells assessed as growth inhibition incubated for 72 hrs by MTT assay; assay type: functional
NCI-H322M = experiment: Antiproliferative activity against human NCI-H322M cells assessed as growth inhibition incubated for 72 hrs by MTT assay; assay type: functional
NCI-H460 = experiment: Antiproliferative activity against human NCI-H460 cells assessed as growth inhibition incubated for 72 hrs by MTT assay; assay type: functional
BT-549 = experiment: Antiproliferative activity against human BT-549 cells assessed as growth inhibition incubated for 72 hrs by MTT assay; assay type: functional

Structure (SMILES)	GI50 (NCI-H522)	GI50 (UO-31)	GI50 (RPMI-8226)	Activity (CCRF-CEM [1])	GI50 (SR)	GI50 (T47D)	Activity [2]	Activity (VL51 [3])	GI50 (MDA-MB-435)	Activity (VL51 [4])	GI50 (SN12C)	GI50 (HOP-92)	GI50 (EKVX)	Activity (SU-DHL10)	GI50 (NCI-H226)	Activity (CCRF-CEM [5])	GI50 (M14)	Activity (A549 [6])	GI50 (SF-539)	GI50 (Hs-578T)	further results
COc1ccc(Cn2cc3c(c2-c2cc(OC)c(OC)c(OC)c2)CCCc2cnoc2-3)cc1	980 nM	920 nM	1560 nM	Active	360 nM	1850 nM	>50%	>50%	230 nM	Active	4600 nM	1270 nM	3000 nM	>50%	1990 nM	Active	390 nM	Active	700 nM	1540 nM	GI50 (HL-60(TB)): 350 nM; Activity (VL51 [7]): Active; Activity (A549 [8]): Dose-Dependent Effect; GI50 (786-0): 670 nM; GI50 (HOP-62): 2220 nM; GI50 (MCF7): 440 nM; GI50 (CCRF-CEM [9]): 410 nM; GI50 (U-251): 4470 nM; GI50 (HT-29): 1130 nM; GI50 (SW-620): 470 nM; GI50 (OVCAR-5): 3720 nM; Activity (VL51 [10]): ~18%; IC50 at 72 h [11]: > 10000 nM; GI50 (SK-MEL-5): 2000 nM; GI50 (NCI-H322M): 3280 nM; GI50 (NCI-H460): 500 nM; GI50 (BT-549): 480 nM
COc1ccc(Cn2cc3c(c2-c2cc(OC)c(OC)c(OC)c2)CCCc2cnoc2-3)cc1N	260 nM	690 nM	610 nM	Active	360 nM	390 nM	>50%	>50%	240 nM	Active	840 nM	520 nM	2670 nM	>50%	2540 nM	Active	480 nM	Active	400 nM	400 nM	GI50 (HL-60(TB)): 300 nM; Activity (VL51 [7]): Active; Activity (A549 [8]): Dose-Dependent Effect; GI50 (786-0): 520 nM; GI50 (HOP-62): 690 nM; GI50 (MCF7): 420 nM; GI50 (CCRF-CEM [9]): 440 nM; GI50 (U-251): 510 nM; GI50 (HT-29): 420 nM; GI50 (SW-620): 430 nM; GI50 (OVCAR-5): 1440 nM; Activity (VL51 [10]): ~18%; IC50 at 72 h [11]: > 10000 nM; GI50 (SK-MEL-5): 1130 nM; GI50 (NCI-H322M): 840 nM; GI50 (NCI-H460): 400 nM; GI50 (BT-549): 250 nM
